Hits are enriched below; roughly 3.5% of the tested compounds scored in any of these assays.
RGS4 inh: inhibitors of human RGS4; P49798; HEK293 M3R/RGS4 inducible, Fluo-4 calcium flux; active compounds read high; triggered by carbachol at its EC20; B-score at 10 µM; 310,000 compounds, 0.45% hits; AID 463165;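 active = B-score, a plate-corrected calcium signal, over three deviations above library mean, with baseline fluorescence within five deviations of library mean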;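 note: RGS4 expression induced by doxycycline in cells with stable M3 receptor; B-score is computed from the integrated fluorescence ratio over baseline after carbachol; higher B-score means a larger calcium signal and so more RGS4 inhibition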
Target sequence (P49798 whole entry, looked up): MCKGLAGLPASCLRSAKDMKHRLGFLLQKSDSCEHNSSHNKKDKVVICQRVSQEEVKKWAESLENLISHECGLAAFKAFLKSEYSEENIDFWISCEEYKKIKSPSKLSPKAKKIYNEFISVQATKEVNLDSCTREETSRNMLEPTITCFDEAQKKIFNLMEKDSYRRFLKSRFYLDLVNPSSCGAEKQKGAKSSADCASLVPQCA
MrgX1 allo act: allosterically activates human MrgX1 receptor signaling | 310,000 compounds, 0.63% hits | Q96LB2 | B-score at 10 µM | MrgX1-HEK293, Fluo-4 calcium flux, FDSS; active compounds read high;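 active = plate-corrected calcium response at least 3 library SD above typical, normal starting fluorescence, not activating the receptor alone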;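 note: compound read alongside a low EC10 to EC30 dose of BAM8-22 agonist; peak minus trough fluorescence over baseline measured at the second addition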
Target sequence (Q96LB2 whole entry, looked up): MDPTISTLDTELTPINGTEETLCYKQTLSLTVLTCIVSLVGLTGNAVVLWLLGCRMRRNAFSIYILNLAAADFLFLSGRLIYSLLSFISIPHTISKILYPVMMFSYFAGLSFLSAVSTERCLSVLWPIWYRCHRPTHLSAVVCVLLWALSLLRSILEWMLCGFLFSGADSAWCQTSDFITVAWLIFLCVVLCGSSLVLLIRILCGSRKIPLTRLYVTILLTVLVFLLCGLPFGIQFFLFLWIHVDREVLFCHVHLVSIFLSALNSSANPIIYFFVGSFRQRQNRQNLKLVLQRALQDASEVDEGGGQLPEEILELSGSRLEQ
RGS4 pot: potentiators or activators of RGS4. HEK293 M3R/inducible RGS4, carbachol calcium flux Fluo4; active compounds read low. B-score at 10 µM. 310,000 compounds, 0.92% hits. AID 463111;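 active = B-score of the integrated calcium signal more than 4 SD below the library mean, with starting fluorescence not abnormally high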;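 note: negative B-score means reduced calcium response which marks RGS4 activation or potentiation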
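test system = HEK293 cells with stable M3R and inducible RGS4 | schedule = recording 10 s baseline at 1 Hz, 100 s post-agonist | technique = Fluo4-AM (2 µM) calcium-flux fluorescence, kinetic read | measure = Agonist-evoked peak-minus-minimum fluorescence over baseline, integrated ratio, B score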
MrgX1 ag: agonists of human MrgX1 receptor | Q96LB2 | MrgX1-HEK293 cells, Fluo-4 calcium fluorescence, agonist mode; active compounds read high | B-score at 10 µM | 310,000 compounds, 0.44% hits | AID 588627;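 active = calcium response B-score plate-corrected fluorescence ratio at least 3 library SD, with starting fluorescence B-score inside 5 SD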
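System: HEK293 cells stably expressing human MrgX1 receptor; Dosing: test compound in the initial addition of three; Schedule: overnight plating, then 30 min 37 °C plus 30 min room-temperature dye loading; Detection: kinetic calcium dye fluorescence, Fluo-4 NW; Controls: per-plate positive and negative controls for Z′ factor.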
MrgX1 antagonist: antagonists of human MrgX1 receptor | MRGX1-HEK293 calcium flux, Fluo-4, BAM8-22 antagonism; active compounds read low | B-score at 10 µM | 310,000 compounds, 1.3% hits | AID 588676;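 active = calcium-response B-score plate-corrected more than 3 library SD below zero, starting fluorescence within 5 deviations, no agonist response on first addition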;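 note: peak minus trough fluorescence over baseline after final BAM8-22 challenge near maximal dose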
A number is an active result; . = inactive; / = not tested or not shown.

SMILES	RGS4 inh	MrgX1 allo act	RGS4 pot	MrgX1 ag	MrgX1 antagonist
CCOC(=O)c1ccc(NC(=O)c2c(Cl)cc(C)nc2C)cc1	.	.	.	.	.
Cc1cccc(C(=O)Oc2ccc(/C=N/NC(=O)c3cc(O)cc(O)c3)cc2)c1	.	.	-10.2	.	.
O=c1sc(Nc2ccccc2)nc2ccccc12	.	.	.	.	.
CCOc1cc(/C=C2\SC(=S)N(NS(=O)(=O)c3ccc(C)cc3)C2=O)ccc1O	.	.	.	52	.
Cc1cc(=O)[nH]c(SCC(=O)Nc2ccc(F)cc2)c1C#N	.	.	.	.	.
C(=N\c1nc2ccccc2[nH]1)/c1cccs1	.	.	.	30	.
CC(C)(C)c1ccc(OCCCNC2CCCC2)cc1	.	.	-7.37	.	.
Cc1sc(-n2c(C)cc(/C=C3\SC(=S)NC3=O)c2C)c(C#N)c1C	.	.	-10.6	.	-7.41
O=C(CCc1ccc(Oc2cc([N+](=O)[O-])cc([N+](=O)[O-])c2)cc1)N1CCCCCC1	.	.	-9.99	.	.
CCCCOc1ccc(/C=N/NC(=O)c2csc(C)c2C)cc1	.	.	-8.59	.	.
CCCCn1c(NC(=O)c2ccc(F)cc2)c(C#N)c2nc3ccccc3nc21	.	.	.	53.6	.
CC(C)(C)c1cc(CCC(=O)NN)cc(C(C)(C)C)c1O	.	.	.	.	.
CCCn1c(SCC(=O)NCc2ccc(OC)cc2)n[nH]c1=O	.	.	.	.	.
Cc1ccc(N2C3=C(C(=O)CC(C)(C)C3)C(c3cn(C)nc3C)C3=C2CC(C)(C)CC3=O)cc1	.	.	.	.	-6.6
COc1c(CC=C(C)C)cc(C2CC(=O)c3c(O)cc(O)cc3O2)cc1CC=C(C)C (stereo unspecified)	.	.	-8.3	.	.
CCC(NC(=S)NCc1ccc(F)cc1)c1ccccc1 (stereo unspecified)	.	.	.	.	-5.72
CCC(C)c1ccc(C(C)NC(=S)NC2CCCCC2)cc1 (stereo unspecified)	.	.	-8.4	.	.
O=C(Cc1ccccc1)NC(C(=O)O)C(O)c1ccc([N+](=O)[O-])cc1 (stereo unspecified)	.	.	.	.	.
CCOc1ccc(Br)cc1/C(C)=N\NC1=NCCN1	.	.	-7	.	.
NC(=O)c1nsc(C(=O)N(c2cccc(F)c2)C(C(=O)NC2CCCC2)c2ccc(O)cc2)c1N (stereo unspecified)	.	.	.	.	.
COc1cccc(NC(=O)C(OC(=O)c2ccc([N+](=O)[O-])o2)c2ccccc2)c1 (stereo unspecified)	.	.	.	.	.
CCc1ccc(-c2cc(C(=O)N3N=C(C(F)F)CC3(O)C(F)F)c3ccccc3n2)cc1 (stereo unspecified)	.	.	-7.2	.	.
O=C(Nc1ccnn1C1CCN(C(=O)CCc2ccc(F)cc2)CC1)C1CCOC1 (stereo unspecified)	.	.	.	.	.
CC(NCCC1(Cc2ccccc2Cl)CCOC(C)(C)C1)c1cccs1 (stereo unspecified)	.	.	.	.	.
Cc1ccccc1C(=O)NNc1ccc([N+](=O)[O-])cc1	.	.	.	.	-6.8
SMILES	RGS4 inh	MrgX1 allo act	RGS4 pot	MrgX1 ag	MrgX1 antagonist
O=S(=O)(Nc1nc2ccccc2[nH]1)c1ccc2ccccc2c1	.	.	-9.6	.	.
CCCN(C(=O)CSCc1ccccc1C)c1c(N)n(Cc2ccccc2)c(=O)[nH]c1=O	.	.	.	.	-7.2
O=C(CCc1ccccc1)NNC(=O)c1ccc(Cl)cc1	.	.	.	.	.
COc1ccc(C)cc1S(=O)(=O)NCC(c1ccc2c(c1)OCO2)N1CCN(C)CC1 (stereo unspecified)	.	.	.	.	.
Cc1[nH]c2ccc(Br)cc2c(=O)c1CN1CCCCCC1	.	.	.	.	.
COc1ccccc1NC(=O)c1ccccc1C(=O)Nc1ccccc1OC	.	.	.	.	.
COC(=O)CN(C)C(=O)c1cccc(OC2CCN(S(=O)(=O)N(C)C)CC2)c1	.	.	.	.	.
c1ccc(Nc2nc(N3CCCC3)nc(N3CCCC3)n2)cc1	.	.	.	.	.
COc1ccccc1CN1CC(C(=O)N(C)CCc2nc3ccc(F)cc3[nH]2)CCC1=O (stereo unspecified)	.	.	.	.	.
Cc1cc(C)c(NC(=O)CCN2C(=O)c3ccccc3S2(=O)=O)c(C)c1	.	.	.	.	.
Cn1cccc1C(=O)/C(C#N)=C/c1ccc(F)cc1	.	.	.	35	.
O=[N+]([O-])c1ccc(N2CCN(C(=S)Nc3ccccc3)CC2)cc1	.	7.5	.	.	.
CCN(CC)CCCN(Cc1cc2cc3c(cc2[nH]c1=O)OCO3)C(=S)NCCOC	.	.	.	.	.
COc1ccc(NC(=O)CO/N=C2/CCCc3nonc32)c(OC)c1	.	.	.	.	-5.5
CN(CC(=O)Nc1ccccc1Cl)C(=O)c1cc(-c2cccs2)nn1-c1ccccc1	.	.	.	.	.
CCOc1cc(/C=C2\SC(=S)N(NC(=O)c3cccnc3)C2=O)ccc1O	.	.	.	.	-5.85
Cn1sccc1=O	/	.	/	.	.
CCC1CCCCN1CCCNC(=O)c1ccc2c(c1)N(Cc1c(F)cccc1Cl)C(=O)CS2 (stereo unspecified)	.	.	-8.16	.	.
COc1ccc(CN2C3CCCC2CC(NC(=O)Nc2ccccc2)C3)cc1 (stereo unspecified)	.	.	.	.	.
O=C(CSc1nncc2ccccc12)Nc1cccc(O)c1	.	.	.	.	.
C1=CN2CCC1C(c1ccccc1)C2 (stereo unspecified)	.	.	-7.3	.	.
O=c1c2ccccc2ncn1Cc1ccc2c(c1)OCO2	.	.	.	.	.
CCOc1cc(/C=C2/C(=O)ON=C2C)cc(Br)c1O	.	.	.	58	.
O=C(O)CSCC(=O)N(Cc1ccccc1)c1nc(-c2ccccc2)c(-c2ccccc2)s1	.	.	.	.	-4.7
CC(C)c1ccccc1NC(=O)C1C2C=CC(C2)C1C(=O)O (stereo unspecified)	.	.	.	.	.
SMILES	RGS4 inh	MrgX1 allo act	RGS4 pot	MrgX1 ag	MrgX1 antagonist
COc1cc2c(cc1NC(=O)CSc1ccc(C)cc1)oc1ccccc12	.	.	.	.	.
COC(=O)C1=NN(C(=O)c2cccc(Br)c2)C(O)(c2ccc(Cl)cc2)C1 (stereo unspecified)	.	.	.	35.8	.
O=C(CCC1CCCCC1)NCCS(=O)(=O)N1CCN(c2ccc(F)cc2)CC1	.	.	.	.	.
O=C1C(=C2CCCCC2)SC(=S)N1Cc1ccco1	.	.	-7.91	.	.
CC(=O)NC(c1cccc([N+](=O)[O-])c1)c1c(OC(C)=O)ccc2ccccc12 (stereo unspecified)	.	.	.	.	.
CCN1CCN(Cc2ccc(NC(=O)c3ccc(C)c(/C=C/c4cnc(Nc5cc(N6CCNCC6)nc(C)n5)cn4)c3)cc2C(F)(F)F)CC1	.	.	.	27.3	.
O=C(Nc1ccccc1)N1CCCC(c2nc(-c3ccc(F)cc3)no2)C1 (stereo unspecified)	.	.	.	.	.
O=[N+]([O-])c1ncccc1OCc1ccc(Cl)c(Cl)c1	.	.	.	.	.

Bioassay records as filed in PubChem.
